According to ChEMBL document CHEMBL1152538, “Synthesis and biological evaluation of asymmetric gramicidin S analogues containing modified D-phenylalanine residues” (Bioorg Med Chem, 2009):
≈ marks a conversion by molar mass, not a printed value. Values belong to the compound of their own block, whether it stands above or below them. *1 amine or outer side, *2 acyl side, *3 side chain or, on linkers, in order; H or OH if unused. Where a SMILES comes first, the peptide text is derived from it. [ ]: non-standard residue; d: D form. The star is where a group is joined. X4 = O=C([C@H](Cc1ccc(N(Cc2ccccc2)Cc2ccccc2)cc1)N[*:1])[*:2]; Phe(4-NO2) = N[C@@H](Cc1ccc([N+](=O)[O-])cc1)C(=O)O; X3 = O=C([C@H](Cc1ccc(NCc2ccccc2)cc1)N[*:1])[*:2]; Diphenylacetyl = O=C(C(c1ccccc1)c1ccccc1)*; X5 = O=C(C(c1ccccc1)(c1ccccc1)c1ccccc1)*; Phe(4-NH2) = Nc1ccc(C[C@H](N)C(=O)O)cc1; X1 = O=C(C1C2CC3CC(C2)CC1C3)*; Isobutyryl = CC(C)C(=O)*; Orn = NCCC[C@H](N)C(=O)O; Propionyl = CCC(=O)*

Columns and labels:
[1] = test system: Pseudomonas aeruginosa; experiment: Antibacterial activity against Pseudomonas aeruginosa AK1 after 24 to 96 hrs by well microplate assay; format: functional
How it was run: (§1)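 Strains were kept at -70 °C, grown at 30 °C on sheep-blood Columbia agar, and suspended in saline to OD595 0.1, then diluted 10×. Inoculum was added at 2 µL per 100 µL Nutrient Broth with yeast extract (2 g/400 mL). Peptide stocks were 4 g/L in ethanol, diluted to 1000 mg/L in water, then twofold in broth (64–1 mg/L). Plates were held at 30 °C for 24–96 h. MIC was the lowest concentration inhibiting growth.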

[2] = test system: Escherichia coli; experiment: Antibacterial activity against Escherichia coli ATCC 25922 after 24 to 96 hrs by well microplate assay; format: functional; how it was run: as §1
[3] = test system: Pseudomonas aeruginosa; experiment: Antibacterial activity against Pseudomonas aeruginosa ATCC 19582 after 24 to 96 hrs by well microplate assay; format: functional; how it was run: as §1
[4] = test system: Streptococcus mitis; experiment: Antibacterial activity against Streptococcus mitis ATCC 33399 after 24 to 96 hrs by well microplate assay; format: functional; how it was run: as §1
[5] = test system: Staphylococcus aureus; experiment: Antibacterial activity against Staphylococcus aureus 7388 after 24 to 96 hrs by well microplate assay; format: functional; how it was run: as §1
[6] = test system: coagulase-negative Staphylococcus; experiment: Antibacterial activity against coagulase-negative Staphylococcus CNS 5277 after 24 to 96 hrs by well microplate assay
[7] = test system: Enterococcus faecalis; experiment: Antibacterial activity against Enterococcus faecalis 1131 after 24 to 96 hrs by well microplate assay; format: functional; how it was run: as §1
[8] = test system: coagulase-negative Staphylococcus; experiment: Antibacterial activity against coagulase-negative Staphylococcus CNS 5115 after 24 to 96 hrs by well microplate assay
[9] = test system: coagulase-negative Staphylococcus; experiment: Antibacterial activity against coagulase-negative Staphylococcus CNS 7368 after 24 to 96 hrs by well microplate assay
[10] = test system: Streptococcus mitis; experiment: Antibacterial activity against Streptococcus mitis BMS after 24 to 96 hrs by well microplate assay; format: functional; how it was run: as §1
[11] = test system: Staphylococcus aureus; experiment: Antibacterial activity against Staphylococcus aureus 7323 after 24 to 96 hrs by well microplate assay; format: functional; how it was run: as §1
[12] = Cytotoxicity against human erythrocytes assessed as hemolysis at 1.5 mM after 4 hrs by twofold dilution assay; format: cell-based; conditions: erythrocyte, 1500 µM

SMILES: CC(C)C[C@@H]1NC(=O)[C@H](CCCN)NC(=O)[C@H](C(C)C)NC(=O)[C@@H]2CCCN2C(=O)[C@H](Cc2ccccc2)NC(=O)[C@H](CC(C)C)NC(=O)[C@H](CCCN)NC(=O)[C@H](C(C)C)NC(=O)[C@@H]2CCCN2C(=O)[C@H](Cc2ccc([N+](=O)[O-])cc2)NC1=O (cyclo(FPV[Orn]L[Phe(4-NO2)]PV[Orn]L))
MIC [1]: > 64 µg/mL
MIC [2]: 64 µg/mL (≈ 53.9 µM)
MIC [3]: > 64 µg/mL
MIC [4]: 32 µg/mL (≈ 27 µM)
MIC [5]: 16 µg/mL (≈ 13.5 µM)
MIC [6]: 16 µg/mL (≈ 13.5 µM)
MIC [7]: 32 µg/mL (≈ 27 µM)
MIC [8]: 16 µg/mL (≈ 13.5 µM)
MIC [9]: 16 µg/mL (≈ 13.5 µM)
MIC [10]: 32 µg/mL (≈ 27 µM)
MIC [11]: 16 µg/mL (≈ 13.5 µM)

SMILES: CCC(=O)Nc1ccc(C[C@@H]2NC(=O)[C@H](CC(C)C)NC(=O)[C@H](CCCN)NC(=O)[C@H](C(C)C)NC(=O)[C@@H]3CCCN3C(=O)[C@H](Cc3ccccc3)NC(=O)[C@H](CC(C)C)NC(=O)[C@H](CCCN)NC(=O)[C@H](C(C)C)NC(=O)[C@@H]3CCCN3C2=O)cc1 (cyclo(FPV[Orn]L[Phe(4-NH2)](Propionyl)PV[Orn]L))
MIC [1]: > 64 µg/mL
MIC [2]: 64 µg/mL (≈ 52.8 µM)
MIC [3]: > 64 µg/mL
MIC [4]: 16 µg/mL (≈ 13.2 µM)
MIC [5]: 16 µg/mL (≈ 13.2 µM)
MIC [6]: 8 µg/mL (≈ 6.6 µM)
MIC [7]: 32 µg/mL (≈ 26.4 µM)
MIC [8]: 16 µg/mL (≈ 13.2 µM)
MIC [9]: 8 µg/mL (≈ 6.6 µM)
MIC [10]: 8 µg/mL (≈ 6.6 µM)
MIC [11]: 32 µg/mL (≈ 26.4 µM)

SMILES: CC(C)C[C@@H]1NC(=O)[C@H](CCCN)NC(=O)[C@H](C(C)C)NC(=O)[C@@H]2CCCN2C(=O)[C@H](Cc2ccccc2)NC(=O)[C@H](CC(C)C)NC(=O)[C@H](CCCN)NC(=O)[C@H](C(C)C)NC(=O)[C@@H]2CCCN2C(=O)[C@H](Cc2ccc(NC(=O)C(C)C)cc2)NC1=O (cyclo(FPV[Orn]L[Phe(4-NH2)](Isobutyryl)PV[Orn]L))
MIC [1]: > 64 µg/mL
MIC [2]: 32 µg/mL (≈ 26.1 µM)
MIC [3]: > 64 µg/mL
MIC [4]: 32 µg/mL (≈ 26.1 µM)
MIC [5]: 16 µg/mL (≈ 13 µM)
MIC [6]: 16 µg/mL (≈ 13 µM)
MIC [7]: 16 µg/mL (≈ 13 µM)
MIC [8]: 16 µg/mL (≈ 13 µM)
MIC [9]: 16 µg/mL (≈ 13 µM)
MIC [10]: 8 µg/mL (≈ 6.52 µM)
MIC [11]: 32 µg/mL (≈ 26.1 µM)

SMILES: CC(=O)Nc1ccc(C[C@@H]2NC(=O)[C@H](CC(C)C)NC(=O)[C@H](CCCN)NC(=O)[C@H](C(C)C)NC(=O)[C@@H]3CCCN3C(=O)[C@H](Cc3ccccc3)NC(=O)[C@H](CC(C)C)NC(=O)[C@H](CCCN)NC(=O)[C@H](C(C)C)NC(=O)[C@@H]3CCCN3C2=O)cc1 (cyclo(FPV[Orn]L[Phe(4-NH2)](Ac)PV[Orn]L))
MIC [1]: > 64 µg/mL
MIC [2]: 64 µg/mL (≈ 53.4 µM)
MIC [3]: > 64 µg/mL
MIC [4]: 16 µg/mL (≈ 13.3 µM)
MIC [5]: 16 µg/mL (≈ 13.3 µM)
MIC [6]: 16 µg/mL (≈ 13.3 µM)
MIC [7]: 64 µg/mL (≈ 53.4 µM)
MIC [8]: 32 µg/mL (≈ 26.7 µM)
MIC [9]: 32 µg/mL (≈ 26.7 µM)
MIC [10]: 8 µg/mL (≈ 6.67 µM)
MIC [11]: 64 µg/mL (≈ 53.4 µM)
Activity [12]: Non-toxic

SMILES: CC(C)C[C@@H]1NC(=O)[C@H](CCCN)NC(=O)[C@H](C(C)C)NC(=O)[C@@H]2CCCN2C(=O)[C@H](Cc2ccccc2)NC(=O)[C@H](CC(C)C)NC(=O)[C@H](CCCN)NC(=O)[C@H](C(C)C)NC(=O)[C@@H]2CCCN2C(=O)[C@H](Cc2ccc(NC(=O)C3C4CC5CC(C4)CC3C5)cc2)NC1=O (some centres not stated) (cyclo(FPV[Orn]L[Phe(4-NH2)](X1)PV[Orn]L))
MIC [1]: > 64 µg/mL
MIC [2]: > 64 µg/mL
MIC [3]: > 64 µg/mL
MIC [4]: 16 µg/mL (≈ 12.1 µM)
MIC [5]: 8 µg/mL (≈ 6.07 µM)
MIC [6]: 16 µg/mL (≈ 12.1 µM)
MIC [7]: 64 µg/mL (≈ 48.5 µM)
MIC [8]: 8 µg/mL (≈ 6.07 µM)
MIC [9]: 8 µg/mL (≈ 6.07 µM)
MIC [10]: 8 µg/mL (≈ 6.07 µM)
MIC [11]: 8 µg/mL (≈ 6.07 µM)
Activity [12]: Non-toxic

Next, values leading:

MIC [1]: > 64 µg/mL
MIC [2]: > 64 µg/mL
MIC [3]: > 64 µg/mL
MIC [4]: 64 µg/mL (≈ 51.3 µM)
MIC [5]: 64 µg/mL (≈ 51.3 µM)
MIC [6]: 64 µg/mL (≈ 51.3 µM)
MIC [7]: > 64 µg/mL
MIC [8]: > 64 µg/mL
MIC [9]: 64 µg/mL (≈ 51.3 µM)
MIC [10]: 64 µg/mL (≈ 51.3 µM)
MIC [11]: > 64 µg/mL
SMILES: CC(C)C[C@@H]1NC(=O)[C@H](CCCN)NC(=O)[C@H](C(C)C)NC(=O)[C@@H]2CCCN2C(=O)[C@H](Cc2ccccc2)NC(=O)[C@H](CC(C)C)NC(=O)[C@H](CCCN)NC(=O)[C@H](C(C)C)NC(=O)[C@@H]2CCCN2C(=O)[C@H](Cc2ccc(NCc3ccccc3)cc2)NC1=O (cyclo(FPV[Orn]L[X3]PV[Orn]L))

MIC [1]: > 64 µg/mL
MIC [2]: > 64 µg/mL
MIC [3]: > 64 µg/mL
MIC [4]: > 64 µg/mL
MIC [5]: > 64 µg/mL
MIC [6]: > 64 µg/mL
MIC [7]: > 64 µg/mL
MIC [8]: > 64 µg/mL
MIC [9]: > 64 µg/mL
MIC [10]: 64 µg/mL (≈ 44.9 µM)
MIC [11]: > 64 µg/mL
SMILES: CC(C)C[C@@H]1NC(=O)[C@H](CCCN)NC(=O)[C@H](C(C)C)NC(=O)[C@@H]2CCCN2C(=O)[C@H](Cc2ccccc2)NC(=O)[C@H](CC(C)C)NC(=O)[C@H](CCCN)NC(=O)[C@H](C(C)C)NC(=O)[C@@H]2CCCN2C(=O)[C@H](Cc2ccc(NC(=O)C(c3ccccc3)(c3ccccc3)c3ccccc3)cc2)NC1=O (cyclo(FPV[Orn]L[Phe(4-NH2)](X5)PV[Orn]L))

MIC [1]: > 64 µg/mL
MIC [2]: > 64 µg/mL
MIC [3]: > 64 µg/mL
MIC [4]: > 64 µg/mL
MIC [5]: 32 µg/mL (≈ 23.7 µM)
MIC [6]: 64 µg/mL (≈ 47.4 µM)
MIC [7]: 16 µg/mL (≈ 11.8 µM)
MIC [8]: > 64 µg/mL
MIC [9]: 8 µg/mL (≈ 5.92 µM)
MIC [10]: 16 µg/mL (≈ 11.8 µM)
MIC [11]: 16 µg/mL (≈ 11.8 µM)
SMILES: CC(C)C[C@@H]1NC(=O)[C@H](CCCN)NC(=O)[C@H](C(C)C)NC(=O)[C@@H]2CCCN2C(=O)[C@H](Cc2ccccc2)NC(=O)[C@H](CC(C)C)NC(=O)[C@H](CCCN)NC(=O)[C@H](C(C)C)NC(=O)[C@@H]2CCCN2C(=O)[C@H](Cc2ccc(NC(=O)C(c3ccccc3)c3ccccc3)cc2)NC1=O (cyclo(FPV[Orn]L[Phe(4-NH2)](Diphenylacetyl)PV[Orn]L))

MIC [1]: > 64 µg/mL
MIC [2]: > 64 µg/mL
MIC [3]: > 64 µg/mL
MIC [4]: 64 µg/mL (≈ 47.9 µM)
MIC [5]: > 64 µg/mL
MIC [6]: 64 µg/mL (≈ 47.9 µM)
MIC [7]: > 64 µg/mL
MIC [8]: > 64 µg/mL
MIC [9]: 64 µg/mL (≈ 47.9 µM)
MIC [10]: 64 µg/mL (≈ 47.9 µM)
MIC [11]: > 64 µg/mL
SMILES: CC(C)C[C@@H]1NC(=O)[C@H](CCCN)NC(=O)[C@H](C(C)C)NC(=O)[C@@H]2CCCN2C(=O)[C@H](Cc2ccccc2)NC(=O)[C@H](CC(C)C)NC(=O)[C@H](CCCN)NC(=O)[C@H](C(C)C)NC(=O)[C@@H]2CCCN2C(=O)[C@H](Cc2ccc(N(Cc3ccccc3)Cc3ccccc3)cc2)NC1=O (cyclo(FPV[Orn]L[X4]PV[Orn]L))

MIC [1]: > 64 µg/mL
MIC [2]: 64 µg/mL (≈ 55.3 µM)
MIC [3]: > 64 µg/mL
MIC [4]: 32 µg/mL (≈ 27.7 µM)
MIC [5]: 16 µg/mL (≈ 13.8 µM)
MIC [6]: 16 µg/mL (≈ 13.8 µM)
MIC [7]: 64 µg/mL (≈ 55.3 µM)
MIC [8]: 32 µg/mL (≈ 27.7 µM)
MIC [9]: 16 µg/mL (≈ 13.8 µM)
MIC [10]: 8 µg/mL (≈ 6.92 µM)
MIC [11]: 32 µg/mL (≈ 27.7 µM)
SMILES: CC(C)C[C@@H]1NC(=O)[C@H](CCCN)NC(=O)[C@H](C(C)C)NC(=O)[C@@H]2CCCN2C(=O)[C@H](Cc2ccccc2)NC(=O)[C@H](CC(C)C)NC(=O)[C@H](CCCN)NC(=O)[C@H](C(C)C)NC(=O)[C@@H]2CCCN2C(=O)[C@H](Cc2ccc(N)cc2)NC1=O (cyclo(FPV[Orn]L[Phe(4-NH2)]PV[Orn]L))
